Experimental findings from ChEMBL document CHEMBL3864163, “I. Discovery of a novel series of CXCR3 antagonists. Multiparametric optimization of N,N-disubstituted benzylamines” (Bioorg Med Chem Lett, 2016) are described below.

Data set [1] deals with T1, C-X-C chemokine receptor type 3 (Homo sapiens, UniProt P49682).
T1 sequence (P49682 whole entry): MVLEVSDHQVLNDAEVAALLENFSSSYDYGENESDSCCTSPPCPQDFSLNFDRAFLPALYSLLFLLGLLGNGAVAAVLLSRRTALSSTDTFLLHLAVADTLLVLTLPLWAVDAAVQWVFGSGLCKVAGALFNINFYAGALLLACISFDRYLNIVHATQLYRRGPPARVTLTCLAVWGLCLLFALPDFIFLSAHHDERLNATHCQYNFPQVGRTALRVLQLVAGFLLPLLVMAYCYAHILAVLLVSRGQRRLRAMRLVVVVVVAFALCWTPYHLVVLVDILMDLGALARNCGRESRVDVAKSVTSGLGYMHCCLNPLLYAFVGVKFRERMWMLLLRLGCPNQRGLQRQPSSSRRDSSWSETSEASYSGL
The data set can be described thus: Displacement of [125I]-CXCL10 from human recombinant CXCR3 transfected in Flp-In-CHO cell membranes after 60 mins by gamma counting method.

The nature of data set [2]: Metabolic stability in human liver microsomes assessed as parent compound remaining in presence of NADPH by LC-MS/MS method. Format: ADME. A digest of the protocol: (§1)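 Compound incubated with liver microsomes (human or mouse) plus NADPH at 37 °C. Loss of parent was followed by LC-MS-MS and reported as percent. Stability bands: low <40%, medium 40–60%, high >60%.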
The nature of data set [3]: Metabolic stability in mouse liver microsomes assessed as parent compound remaining in presence of NADPH by LC-MS/MS method. Format: ADME. The method in brief:
as §1

Data set [4] in a line: Apparent permeability across human Caco2 cells after 2 hrs by LC-MS method. Format: ADME, cell-based. To be noted: Caco-2. The method in brief:
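Caco-2 monolayers checked for integrity, then dosed alongside high- and low-permeability controls. Apical and basal samples taken at 2 h. Four transport conditions: A-B at pH 6.5/7.4 (0% or 0.5% BSA apical, 5% BSA basal), and A-B and B-A at pH 7.4/7.4 (0.5% BSA both sides). Compound quantified by LC/MS. Rapid transport defined as Papp >20 nm/s.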

In data set [5] the target is T2, Muscarinic acetylcholine receptor M2 (Homo sapiens) (UniProt P08172).
T2 sequence (whole entry): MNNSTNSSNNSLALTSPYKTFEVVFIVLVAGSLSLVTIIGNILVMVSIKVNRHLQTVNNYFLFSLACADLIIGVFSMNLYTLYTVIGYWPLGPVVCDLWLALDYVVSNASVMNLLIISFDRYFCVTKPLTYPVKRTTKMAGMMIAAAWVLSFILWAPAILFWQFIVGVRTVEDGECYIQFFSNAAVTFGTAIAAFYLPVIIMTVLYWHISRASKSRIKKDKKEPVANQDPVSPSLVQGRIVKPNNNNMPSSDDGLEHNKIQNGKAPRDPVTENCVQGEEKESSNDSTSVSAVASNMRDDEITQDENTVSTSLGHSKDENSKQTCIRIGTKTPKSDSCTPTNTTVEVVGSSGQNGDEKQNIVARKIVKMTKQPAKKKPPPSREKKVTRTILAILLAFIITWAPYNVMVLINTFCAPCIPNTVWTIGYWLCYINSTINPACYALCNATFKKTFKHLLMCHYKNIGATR
The data set can be described thus: Displacement of [3H]AF-DX384 from recombinant human muscarinic M2 receptor expressed in CHO cells at 10 uM after 60 mins by scintillation counting method relative to control. In kind it is cell-based.

The target in data set [6] is Mu-type opioid receptor (Homo sapiens) (UniProt P35372). In words: Displacement of [3H]DAMGO from recombinant human mu opioid receptor expressed in HEK293 cells at 10 uM after 60 mins by scintillation counting method relative to control. Format: cell-based.
In data set [7] the target is T3, Alpha-1A adrenergic receptor (Homo sapiens) (UniProt P35348).
T3 sequence (whole entry): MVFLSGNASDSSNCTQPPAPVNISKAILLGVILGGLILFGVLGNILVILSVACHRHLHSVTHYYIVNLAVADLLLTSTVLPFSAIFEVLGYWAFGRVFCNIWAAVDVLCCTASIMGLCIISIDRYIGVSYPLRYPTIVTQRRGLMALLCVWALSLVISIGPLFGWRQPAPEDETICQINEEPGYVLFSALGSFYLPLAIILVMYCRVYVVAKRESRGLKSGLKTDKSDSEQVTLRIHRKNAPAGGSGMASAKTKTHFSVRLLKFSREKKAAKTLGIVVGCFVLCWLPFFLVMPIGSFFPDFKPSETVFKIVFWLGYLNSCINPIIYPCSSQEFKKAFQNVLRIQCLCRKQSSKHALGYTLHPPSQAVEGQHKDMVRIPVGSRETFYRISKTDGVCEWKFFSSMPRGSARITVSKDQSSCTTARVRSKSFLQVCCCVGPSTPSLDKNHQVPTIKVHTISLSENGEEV
In words: Displacement of [3H]prazosin from recombinant human alpha 1A adrenergic receptor expressed in CHO cells at 10 uM after 60 mins by scintillation counting method relative to control. Format: cell-based.

Data set [8] addresses T1, C-X-C chemokine receptor type 3. In words: Antagonist activity at human Galphai4qi4-coupled CXCR3A expressed in engineered CHO cells assessed as inhibition of IP-10-induced calcium mobilization by FLIPR assay. Format: functional, cell-based.
The target in data set [9] is T4, Alpha-2A adrenergic receptor (Homo sapiens) (UniProt P08913).
T4 sequence (whole entry): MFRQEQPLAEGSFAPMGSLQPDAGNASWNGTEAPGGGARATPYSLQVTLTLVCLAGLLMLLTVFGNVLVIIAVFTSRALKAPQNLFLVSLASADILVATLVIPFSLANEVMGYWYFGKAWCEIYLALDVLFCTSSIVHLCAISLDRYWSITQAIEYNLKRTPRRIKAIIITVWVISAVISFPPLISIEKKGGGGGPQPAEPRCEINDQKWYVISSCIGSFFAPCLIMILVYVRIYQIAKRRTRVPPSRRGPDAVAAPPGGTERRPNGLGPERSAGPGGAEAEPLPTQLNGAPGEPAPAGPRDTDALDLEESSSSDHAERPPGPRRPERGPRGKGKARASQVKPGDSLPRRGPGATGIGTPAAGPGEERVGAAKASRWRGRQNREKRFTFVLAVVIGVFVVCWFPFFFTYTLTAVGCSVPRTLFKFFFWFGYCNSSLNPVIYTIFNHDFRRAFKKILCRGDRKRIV
The data set can be described thus: Displacement of [3H]RX 821002 from recombinant human alpha 2A adrenergic receptor expressed in CHO cells at 10 uM after 60 mins by scintillation counting method relative to control. Format: cell-based.

For data set [10], the target named is Histamine H1 receptor (Homo sapiens) (UniProt P35367). In words: Displacement of [3H]pyrilamine from recombinant human histamine H1 receptor expressed in HEK293 cells at 10 uM after 60 mins by scintillation counting method relative to control. In kind it is cell-based.
Data set [11] can be described thus: Chemical stability of the compound in 1:1 acetonitrile-water at pH 6.5 after 48 hrs by LC-MS method. In kind it is physicochemical. The conditions noted are these: buffer, pH 6.5, 48 h.
Data set [12] can be described thus: Absolute oral bioavailability in Balb/c mouse at 10 mg/kg. Format: ADME, organism-based. To be noted: in vivo. A digest of the protocol: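 Male Balb/c mice dosed once orally at 10 mg/kg and once intravenously at 3 mg/kg. Either 4 animals per route were profiled individually, or sparse sampling used 24 mice with 3 per time point for mean profiles. Absolute oral bioavailability was derived from the two routes.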

A short description of data set [13]: Intrinsic clearance in human hepatocytes assessed per 10^6 cells at 5 uM. In kind it is ADME, cell-based, Hepatocyte.
Data set [14] concerns the target T5, Muscarinic acetylcholine receptor M1 (Homo sapiens) (UniProt P11229).
T5 sequence (whole entry): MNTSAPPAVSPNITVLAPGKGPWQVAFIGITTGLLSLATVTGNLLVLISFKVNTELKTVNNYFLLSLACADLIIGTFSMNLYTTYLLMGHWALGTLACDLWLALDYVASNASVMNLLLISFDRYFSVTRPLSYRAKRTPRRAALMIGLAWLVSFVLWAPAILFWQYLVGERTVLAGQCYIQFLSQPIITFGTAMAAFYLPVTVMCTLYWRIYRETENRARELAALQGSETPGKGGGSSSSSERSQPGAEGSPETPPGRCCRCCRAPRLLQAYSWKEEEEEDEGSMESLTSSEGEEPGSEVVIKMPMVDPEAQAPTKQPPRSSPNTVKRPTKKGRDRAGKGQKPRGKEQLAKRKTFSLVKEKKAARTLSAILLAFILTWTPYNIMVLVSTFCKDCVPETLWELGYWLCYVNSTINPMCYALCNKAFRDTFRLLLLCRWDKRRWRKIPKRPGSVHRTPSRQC
The data set can be described thus: Displacement of [3H]pirenzepine from recombinant human muscarinic M1 receptor expressed in CHO cells at 10 uM after 60 mins by scintillation counting method relative to control. Format: cell-based.

The structures appear in SMILES notation. A value given as a limit tells only on which side of the number the result lay.

Chain of Mu-type opioid receptor (Homo sapiens) (P35372 whole entry): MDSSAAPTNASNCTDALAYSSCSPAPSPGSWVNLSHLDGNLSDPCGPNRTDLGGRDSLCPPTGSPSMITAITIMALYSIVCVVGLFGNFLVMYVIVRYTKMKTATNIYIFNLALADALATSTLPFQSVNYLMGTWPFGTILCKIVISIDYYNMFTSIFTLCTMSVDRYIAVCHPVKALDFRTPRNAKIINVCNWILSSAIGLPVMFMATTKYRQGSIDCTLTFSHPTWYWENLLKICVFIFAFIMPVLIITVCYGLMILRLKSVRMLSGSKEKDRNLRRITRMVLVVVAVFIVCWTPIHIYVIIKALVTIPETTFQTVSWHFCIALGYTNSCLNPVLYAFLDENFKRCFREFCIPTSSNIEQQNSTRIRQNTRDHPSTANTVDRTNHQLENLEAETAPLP
Chain of Histamine H1 receptor (Homo sapiens) (P35367 whole entry): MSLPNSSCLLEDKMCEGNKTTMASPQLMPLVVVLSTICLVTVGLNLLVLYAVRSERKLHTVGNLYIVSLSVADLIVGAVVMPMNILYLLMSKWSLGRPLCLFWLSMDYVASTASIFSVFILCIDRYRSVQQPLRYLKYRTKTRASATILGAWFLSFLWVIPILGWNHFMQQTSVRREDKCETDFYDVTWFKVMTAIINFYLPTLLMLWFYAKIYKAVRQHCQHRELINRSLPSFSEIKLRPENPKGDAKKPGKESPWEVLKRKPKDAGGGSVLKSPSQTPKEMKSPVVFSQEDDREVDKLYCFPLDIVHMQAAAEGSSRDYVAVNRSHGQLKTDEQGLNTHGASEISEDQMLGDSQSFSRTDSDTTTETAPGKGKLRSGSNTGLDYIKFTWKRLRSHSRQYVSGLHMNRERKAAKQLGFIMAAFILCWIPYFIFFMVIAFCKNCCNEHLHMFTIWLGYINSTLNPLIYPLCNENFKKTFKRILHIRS

Turning to `COc1cc(CN(C)C(C)c2ccc3c(c2)CCO3)ccc1OCCN1C(=O)CCC1=O` (configuration not stated), the IC50 in data set [1] worked out at 403 nM; in [8], 74 nM. Besides, the Stability in data set [2] stood at 53%; in data set [3], 52%. Further, the Papp at 2 h in [4] came out at 5.62 ×10⁻⁶ cm/s. Besides, the inhibition in [5], in data set [6], in data set [7], in [9] and in [10] was greater than 65% in each case.

With `COc1cc(CN(C[C@H]2CC[C@H](C(=O)O)CC2)C(C)c2ccc3c(c2)CCO3)ccc1OCCN1C(=O)COC1=O` (some centres not stated), the Stability is recorded as 88% in data set [2], 93% in data set [3] and “Unstable” in data set [11]. For the same compound, the apparent permeability coefficient (Papp) at 2 h in data set [4] stood at 1.16 ×10⁻⁶ cm/s.

With `Cc1cc(CN(C[C@H]2CC[C@H](C(=O)O)CC2)[C@H]2CCc3cc(Cl)ccc32)ccc1OCCN1C(=O)CCC1=O`, the Stability came out at 78% in data set [2] and 91% in [3]. For the same compound, the Papp at 2 h in data set [4] amounted to 8.12 ×10⁻⁶ cm/s. The compound further yielded a bioavailability in data set [12] of 69%. Also, the CLH in [13] was determined as 0.09 mL/h. Moreover, the inhibition came out at 92% in [5], 87% in data set [6] and 82% in data set [14].
